According to PubChem BioAssay AID588789 (The Scripps Research Institute Molecular Screening Center, 2011):

Target: Platelet-activating factor acetylhydrolase (Mus musculus) (UniProt Q60963)
Experiment: pPAFAH inhibition after oral dosing in mice, late-stage follow-up, in vivo study, gel-based competitive ABPP, fluorescence (AID 588789)
Details: brain membrane gel ABPP, HT-01, 50 mg/kg oral dose, 4 h, active compounds read high
Outline: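 System: mouse brain membrane proteome after oral dosing; Buffer or medium: DPBS; Compound: oral 50 mg/kg in PEG; Schedule: 4 h dosing-to-sacrifice, then 30 min probe labelling, 37 °C; Measured by: in-gel fluorescence after SDS-PAGE; Read-out: % inhibition from band density versus vehicle; Benchmarks: vehicle mice high, gel background low; Replication: four mice.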

Chain of Platelet-activating factor acetylhydrolase (Mus musculus) (Q60963 whole entry, looked up): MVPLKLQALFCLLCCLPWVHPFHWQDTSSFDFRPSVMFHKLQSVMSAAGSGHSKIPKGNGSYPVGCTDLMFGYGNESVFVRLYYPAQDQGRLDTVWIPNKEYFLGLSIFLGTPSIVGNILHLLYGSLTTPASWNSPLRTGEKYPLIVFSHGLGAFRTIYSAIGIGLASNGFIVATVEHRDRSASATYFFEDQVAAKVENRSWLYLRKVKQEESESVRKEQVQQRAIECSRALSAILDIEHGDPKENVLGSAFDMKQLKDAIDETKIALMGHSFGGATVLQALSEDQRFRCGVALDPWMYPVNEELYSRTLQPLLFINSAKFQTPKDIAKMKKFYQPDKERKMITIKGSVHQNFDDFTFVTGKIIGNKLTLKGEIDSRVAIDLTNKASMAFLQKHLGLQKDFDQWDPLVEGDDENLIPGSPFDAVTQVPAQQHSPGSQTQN

Cc1cc(N2CCN(C(=O)Oc3ccc(-c4ccccc4)cn3)CC2)c2ccccc2n1
inhibition: 86%

Cc1cc(N2CCN(C(=O)Oc3ccc(-c4ccccc4)cc3)CC2)c2ccccc2n1
inhibition: 63%
